Experimental data as given in ChEMBL document CHEMBL4251758, “Small Molecule Inhibition of MicroRNA miR-21 Rescues Chemosensitivity of Renal-Cell Carcinoma to Topotecan” (J Med Chem, 2018).
The source made the active and inactive calls. The calls are words filed in the database; no cut-off is given here.

Experiments:
[1] = tested on: microRNA 21; experiment: Inhibition of miR-21 RNA in human A498 cells assessed as potentiation of topotecan-induced cytotoxicity by measuring reduction in topotecan IC50 at 10 uM after 72 hrs by XTT assay relative to topotecan alone; format: cell-based
Procedure, shortened: (§1)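 The chemotherapeutic agent (topotecan) was titrated while the miR-21 inhibitor was held at a fixed concentration, 0.1% DMSO final, in triplicate. Cells were seeded at 500 per well and treated after overnight attachment. After 72 h, XTT was read at 450 nm (630 nm background) at start and after 4 h. Signal normalized to DMSO; IC50 from variable-slope sigmoidal fit.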

[2] = tested on: A549; experiment: Decrease in mature miR-21 expression levels in human A549 cells at 10 uM after 48 hrs by qRT-PCR analysis; format: functional, cell-based
[3] = tested on: microRNA 21; experiment: Inhibition of miR-21 RNA in human A498 cells assessed as potentiation of topotecan-induced inhibition of colony formation by measuring reduction in topotecan IC50 at 10 uM after 2 weeks by crystal violet staining-based microscopic analysis relative to topotecan alone; format: cell-based
Procedure, shortened: (§2)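 A498 cells, 10,000 per well, seeded in 0.45% low-melt agarose in DMEM over a 0.7% agarose base layer, containing increasing compound concentrations or DMSO (0.1% final), in triplicate. For combinations, the inhibitor was held at 10 μM. After 2 weeks, colonies were stained with 0.1% crystal violet and imaged by z-stack microscopy. Colony counts were normalized to DMSO; IC50 from sigmoidal fit.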

[4] = tested on: microRNA 21; experiment: Inhibition of miR-21 RNA in human A498 cells assessed as potentiation of topotecan-induced apoptosis by measuring increase in caspase-3/7 activity at 10 uM after 24 hrs by Caspase-Glo 3/7 assay relative to topotecan alone; format: cell-based
Procedure, shortened: (§3)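 A498 cells, 10,000 per well, treated after overnight attachment for 24 h with DMSO (0.1%), 400 nM topotecan, 10 μM inhibitor, or topotecan plus inhibitor at those levels. Caspase-3/7 activity read by Caspase-Glo 3/7 luminescence and normalized to DMSO. At least three independent experiments; unpaired t test.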

[5] = tested on: SK-OV-3; experiment: Decrease in mature miR-21 expression levels in human SKOV3 cells at 10 uM after 48 hrs by qRT-PCR analysis; format: functional, cell-based
[6] = tested on: microRNA 21; experiment: Inhibition of miR-21 RNA in human A498 cells assessed as increase in PTEN expression at 10 uM after 48 hrs by Western blot analysis relative to control; format: cell-based
Procedure, shortened: (§4)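 A498 cells, 250,000 per well, treated with 10 μM compound or DMSO (0.1%) for 48 h and lysed in RIPA buffer. Lysates were run on 10% SDS-PAGE, transferred to PVDF, and probed with rabbit anti-PTEN, anti-PDCD4 and anti-GAPDH, then HRP secondary. Chemiluminescence densitometry was normalized to GAPDH, then to DMSO.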

[7] = tested on: HeLa; experiment: Effect on primary miR-21 expression levels in human HeLa cells at 10 uM after 48 hrs by qRT-PCR analysis; format: functional, cell-based
Procedure, shortened: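 HeLa cells were treated with 10 μM compound or DMSO (1% final) for 48 h, then RNA was isolated. 50 ng RNA was reverse-transcribed with iScript. TaqMan qPCR used pri-miR-21 and GAPDH primers. Triplicate Ct values were normalized to GAPDH and to DMSO controls by the 2−ΔΔCt method.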

[8] = tested on: microRNA 21; experiment: Inhibition of miR-21 RNA in human A498 cells assessed as potentiation of topotecan-induced apoptosis by measuring increase in caspase-3/7 activity at 10 uM after 24 hrs by Caspase-Glo 3/7 assay relative to control; format: cell-based; parameters: scale not given: the % may be the effect or the level left; procedure, shortened: as §3
[9] = tested on: NIH3T3; experiment: Potentiation of topotecan-induced cytotoxicity in mouse NIH/3T3 cells at 1 to 10 uM after 72 hrs by XTT assay; format: cell-based; details: nih3t3, 72 h; procedure, shortened: as §1
[10] = tested on: microRNA 21; experiment: Inhibition of miR-21 RNA in human HeLa cells harboring miR-21 binding sequence in 3'-UTR of firefly luciferase gene assessed as increase in luciferase expression incubated for 48 hrs by Bright-Glo luciferase reporter gene assay relative to control; format: cell-based
Procedure, shortened: (§5)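 HeLa-miR21-Luc stable line (miR-21 site in the firefly luciferase 3′-UTR), 1000 cells per well. Compound or DMSO (0.1% final) added after overnight attachment, in triplicate, for 48 h. Bright-Glo luminescence was normalized to XTT viability (450 nm) and expressed as fold change relative to DMSO. At least three independent experiments.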

[11] = tested on: MCF7; experiment: Cytotoxicity against human MCF7 cells after 72 hrs by XTT assay; format: functional, cell-based; details: MCF7, 72 h
Procedure, shortened: (§6)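 Cells seeded at 500 per well, incubated overnight, then exposed to increasing compound concentrations (0.1% DMSO final, DMSO control) in triplicate for 72 h. Activated XTT added; absorbance read at 450 nm with 630 nm background at start and after 4 h at 37 °C, 5% CO2. Change normalized to DMSO as % viability; IC50 from variable-slope sigmoidal fit; three independent measurements.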

[12] = Inhibition of miR-125b RNA (unknown origin) transfected in human PC3 cells at 10 uM after 48 hrs by Bright-Glo luciferase reporter gene assay; format: cell-based
[13] = tested on: HCT-116; experiment: Cytotoxicity against human HCT116 cells after 72 hrs by XTT assay; format: functional, cell-based; details: HCT-116, 72 h; procedure, shortened: as §6
[14] = target: microRNA 21; experiment: Inhibition of miR-21 RNA in human HeLa cells harboring miR-21 binding sequence in 3'-UTR of firefly luciferase gene assessed as increase in luciferase expression incubated for 48 hrs by Bright-Glo luciferase reporter gene assay; format: cell-based; procedure, shortened: as §5
[15] = Inhibition of miR-122 RNA (unknown origin) transfected in human Huh7-psiCHECK-miR122 cells at 10 uM incubated for 48 hrs by Bright-Glo luciferase reporter gene assay
[16] = target: Luciferin 4-monooxygenase (Photinus pyralis) (UniProt P08659); experiment: Inhibition of firefly luciferase activity up to 50 uM
Luciferin 4-monooxygenase (Photinus pyralis), sequence (P08659 whole entry): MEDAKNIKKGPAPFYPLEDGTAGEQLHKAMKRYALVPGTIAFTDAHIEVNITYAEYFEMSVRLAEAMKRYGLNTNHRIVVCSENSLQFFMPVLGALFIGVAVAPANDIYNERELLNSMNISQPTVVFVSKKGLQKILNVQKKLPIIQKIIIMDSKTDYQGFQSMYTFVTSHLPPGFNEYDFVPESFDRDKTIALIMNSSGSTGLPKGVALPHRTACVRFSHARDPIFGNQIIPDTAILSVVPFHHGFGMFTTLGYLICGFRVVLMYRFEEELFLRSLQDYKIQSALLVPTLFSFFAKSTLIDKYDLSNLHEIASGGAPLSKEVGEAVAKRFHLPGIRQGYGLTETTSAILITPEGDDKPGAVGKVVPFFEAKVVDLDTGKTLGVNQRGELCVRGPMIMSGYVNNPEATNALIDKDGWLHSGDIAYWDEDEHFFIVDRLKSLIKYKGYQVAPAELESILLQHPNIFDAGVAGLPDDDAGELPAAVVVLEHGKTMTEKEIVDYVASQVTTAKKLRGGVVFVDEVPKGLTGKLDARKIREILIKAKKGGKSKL

[17] = tested on: microRNA 21; experiment: Inhibition of miR-21 RNA in human A498 cells assessed as increase in PDCD4 expression at 10 uM after 48 hrs by Western blot analysis relative to control; format: cell-based; procedure, shortened: as §4
[18] = target: microRNA 21; experiment: Inhibition of miR-21 RNA in human A498 cells assessed as potentiation of topotecan-induced inhibition of colony formation by measuring topotecan IC50 at 10 uM after 2 weeks by crystal violet staining-based microscopic analysis (reference value: 2 uM); format: cell-based; procedure, shortened: as §2
[19] = tested on: A 172; experiment: Cytotoxicity against human A172 cells after 72 hrs by XTT assay; format: functional, cell-based; details: A 172, 72 h; procedure, shortened: as §6
[20] = tested on: HeLa; experiment: Effect on mature miR-21 expression levels in human HeLa cells at 10 uM after 48 hrs by qRT-PCR analysis; format: functional, cell-based
Procedure, shortened: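 HeLa cells, 150,000 per well, grown overnight and exposed to 10 μM compound or DMSO (1% final) for 48 h at 37 °C. RNA was isolated and 100 ng reverse-transcribed with miR-21 or RNU19 TaqMan RT primers. TaqMan qPCR run for 40 cycles. Triplicate Ct values converted to levels relative to DMSO by the 2−ΔΔCt method.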

[21] = tested on: NIH3T3; experiment: Cytotoxicity against mouse NIH/3T3 cells up to 100 uM after 72 hrs by XTT assay; format: cell-based; details: nih3t3, 72 h; procedure, shortened: as §6
[22] = tested on: A498; experiment: Cytotoxicity against human A498 cells after 72 hrs by XTT assay; format: functional, cell-based; details: A498, 72 h; procedure, shortened: as §6

EC50 [14]: 5.3 µM
inhibition [15]: inactive
inhibition [16]: inactive
IC50 [18]: 0.074 µM
SMILES: C#CCOc1ccc(-c2noc(-c3nnn(-c4cccc(/C(C)=N/O)c4)c3N)n2)cc1
fold change (FC) [1]: 11
Activity [2]: inactive
fold change (FC) [3]: 27
fold change (FC) [4]: 1.6
Activity [5]: inactive
fold change (FC) [6]: 1.5
Activity [7]: inactive
Activity [8]: 512%
Activity [9]: Non-Toxic
fold change (FC) [10]: 12.2
IC50 [11]: 4.5 µM
inhibition [12]: inactive
IC50 [13]: 5.9 µM
inhibition [14]: Dose-dependent effect
fold change (FC) [17]: 9.5
IC50 [19]: 4.6 µM
Activity [20]: inactive
Activity [21]: Non-Toxic
IC50 [22]: > 100 µM
